Experimental data from ChEMBL document CHEMBL5506039, “Discovery and Optimization of Tambjamines as a Novel Class of Antileishmanial Agents” (J Med Chem, 2024).
pEC50: −log10 of the molar value.

Experiments:
Leishmania mexicana [1] = experiment: Antileishmanial activity against Leishmania mexicana MNYC/BZ/62/M379 amastigotes expressing red-shifted firefly luciferase from integrated ribosomal (28S) RNA locus infected in mouse J774.A1 cells assessed as parasite survival at 0.1 uM measured after 96 hrs by luminescence based analysis relative to control; assay type: functional; conditions: MNYC/BZ/62/M379, J774.A1
[2] = Cytotoxicity against mouse J774.A1 cells assessed as cell survival at 0.1 uM measured after 96 hrs by SYBR Green II dye based analysis relative to control; assay type: toxicity; conditions: read-out: Survival
Procedure, shortened: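 Uninfected J774A.1 mouse macrophages were plated at 1 × 10⁴ cells/well in DMEM with 10% heat-inactivated FBS and left 3 h at 37 °C to reattach. Compounds were added from DMSO, and analogues were screened at 0.1 μM. After 96 h at 37 °C in 5% CO₂, medium was removed. SYBR Green II (1:1000 in 1% Triton/PBS) was added for 1 h in the dark at room temperature, and fluorescence was read at Ex 485/Em 535 as a DNA-content measure of viability.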

Leishmania mexicana [3] = experiment: Antileishmanial activity against Leishmania mexicana MNYC/BZ/62/M379 amastigotes expressing red-shifted firefly luciferase from integrated ribosomal (28S) RNA locus infected in mouse J774.A1 cells assessed as reduction in parasite survival measured after 96 hrs by luminescence based analysis; assay type: functional, organism-based; conditions: MNYC/BZ/62/M379, J774.A1, 96 h
Procedure, shortened: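 J774A.1 macrophages infected with stationary-phase luciferase-expressing promastigotes at 10:1 parasites:macrophage, overnight at 37 °C, 5% CO₂. Non-internalized parasites washed off and 1 × 10⁴ cells/well replated in MEM/10% HI-FBS. Compounds in DMSO added as serial 3-fold dilutions (typically 10 μM–1 nM) for 96 h. Luciferase luminescence read; EC50 from log-transformed sigmoidal variable-slope fit. Mean ± SD of ≥2 independent experiments.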

[4] = Cytotoxicity against mouse J774.A1 cells assessed as reduction in cell survival measured after 96 hrs by SYBR Green II dye based analysis; assay type: toxicity
Procedure, shortened: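 Uninfected J774A.1 macrophages, 1 × 10⁴ cells/well in DMEM/10% HI-FBS, reattached 3 h, then exposed to compounds for 96 h. DNA content read after lysis with SYBR Green II (1:1000 in 1% Triton/PBS), 1 h dark at room temperature, fluorescence Ex 485/Em 535.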

[5] = Therapeutic index, ratio of EC50 for mouse J774.A1 cells to EC50 for antileishmanial activity against Leishmania mexicana MNYC/BZ/62/M379 amastigotes expressing red-shifted firefly luciferase from integrated ribosomal (28S) RNA locus infected in mouse J774.A1 cells; assay type: toxicity, cell-based; conditions: read-out: TI

Compound: CC1=C/C(=C/NC2CCCCCCC2)N=C1c1ccc[nH]1
- survival at 0.1 µM (Leishmania mexicana [1]): 48.6%
- viability at 96 h, 0.1 µM [2]: 150%

Compound: CC1=C(C)/C(=C/NCC2CCCCCC2)N=C1c1ccc[nH]1
- survival at 0.1 µM (Leishmania mexicana [1]): 14.2%
- viability at 96 h, 0.1 µM [2]: 53.2%
- pEC50 (Leishmania mexicana [3]): 7.04
- EC50 at 96 h [4]: 1600 nM
- selectivity ratio [5]: 17

Compound: CC1=C(C)/C(=C/NC2CCCCCC2)N=C1c1[nH]c(C)cc1C
- survival at 0.1 µM (Leishmania mexicana [1]): 43.8%
- viability at 96 h, 0.1 µM [2]: 56.8%
- pEC50 (Leishmania mexicana [3]): 6.74

Compound: FC(F)(F)Oc1ccc(OC2=CC(c3ccc[nH]3)=N/C2=C\NC2CCCCC2)cc1
- survival at 0.1 µM (Leishmania mexicana [1]): 52.7%
- viability at 96 h, 0.1 µM [2]: 81.3%
- pEC50 (Leishmania mexicana [3]): 7.08
- EC50 at 96 h [4]: 982 nM
- selectivity ratio [5]: 11.7

Compound: C[C@H]1CC[C@@H](N/C=C2\N=C(c3ccc[nH]3)C=C2Oc2ccc(OC(F)(F)F)cc2)CC1
- survival at 0.1 µM (Leishmania mexicana [1]): 79.9%
- viability at 96 h, 0.1 µM [2]: 112%

Compound: FC(F)(F)Oc1ccc(OC2=CC(c3ccc[nH]3)=N/C2=C\NCC2CCCCCC2)cc1
- survival at 0.1 µM (Leishmania mexicana [1]): 42.9%
- viability at 96 h, 0.1 µM [2]: 97.6%
- pEC50 (Leishmania mexicana [3]): 6.78
- EC50 at 96 h [4]: 717 nM
- selectivity ratio [5]: 4.3

Compound: CCC1=C(CC)/C(=C/NC2CCCCCC2)N=C1c1ccc[nH]1
- survival at 0.1 µM (Leishmania mexicana [1]): 27.5%
- viability at 96 h, 0.1 µM [2]: 26.7%

Compound: CCC1=C(CC)/C(=C/NC2CCCCCCC2)N=C1c1ccc[nH]1
- survival at 0.1 µM (Leishmania mexicana [1]): 17%
- viability at 96 h, 0.1 µM [2]: 29.5%

Compound: COc1ccc(Oc2ccc(N/C=C3\N=C(c4ccc[nH]4)C(C)=C3C)cc2)cc1
- survival at 0.1 µM (Leishmania mexicana [1]): 108%
- viability at 96 h, 0.1 µM [2]: 65.9%

Compound: FC(F)(F)Oc1ccc(OC2=CC(c3ccc[nH]3)=N/C2=C\NC2CCCCCC2)cc1
- survival at 0.1 µM (Leishmania mexicana [1]): 43%
- viability at 96 h, 0.1 µM [2]: 82.8%
- pEC50 (Leishmania mexicana [3]): 6.81
- EC50 at 96 h [4]: 642 nM
- selectivity ratio [5]: 4.1

Compound: COC1=CC(c2ccc[nH]2)=N/C1=C\NC1CCCCC1
- survival at 0.1 µM (Leishmania mexicana [1]): 7.33%
- viability at 96 h, 0.1 µM [2]: 88.9%
- pEC50 (Leishmania mexicana [3]): 7.39
- EC50 at 96 h [4]: > 1000 nM
- selectivity ratio [5]: > 25

Compound: C[C@H]1CC[C@H](N/C=C2\N=C(c3ccc[nH]3)C=C2c2ccc(OC(F)(F)F)cc2)CC1
- survival at 0.1 µM (Leishmania mexicana [1]): 81.6%
- viability at 96 h, 0.1 µM [2]: 116%

Compound: FC(F)(F)Oc1ccc(C2=CC(c3ccc[nH]3)=N/C2=C\NC2CCCCCC2)cc1
- survival at 0.1 µM (Leishmania mexicana [1]): 77.9%
- viability at 96 h, 0.1 µM [2]: 95.8%

Compound: FC(F)(F)Oc1ccc(N/C=C2\N=C(c3ccc[nH]3)C3=C2CCCC3)cc1
- survival at 0.1 µM (Leishmania mexicana [1]): 84.9%
- viability at 96 h, 0.1 µM [2]: 92.7%

Compound: Fc1cc(F)cc(OC2=CC(c3ccc[nH]3)=N/C2=C\NC2CCCCCC2)c1
- survival at 0.1 µM (Leishmania mexicana [1]): 87.2%
- viability at 96 h, 0.1 µM [2]: 65.8%

Compound: CCCCCCCCCCCN/C=C1\N=C(c2ccc[nH]2)C=C1Oc1ccc(OC(F)(F)F)cc1
- survival at 0.1 µM (Leishmania mexicana [1]): 58%
- viability at 96 h, 0.1 µM [2]: 96.7%

Compound: CC1=C/C(=C/NC2CCCCCC2)N=C1c1ccc[nH]1
- survival at 0.1 µM (Leishmania mexicana [1]): 89%
- viability at 96 h, 0.1 µM [2]: 127%

Compound: CC1=C(C)/C(=C/Nc2ccc(C)cc2)N=C1c1ccc[nH]1
- survival at 0.1 µM (Leishmania mexicana [1]): 74%
- viability at 96 h, 0.1 µM [2]: 54.2%

Compound: CCC1=C/C(=C/NC2CCCCCC2)N=C1c1ccc[nH]1
- survival at 0.1 µM (Leishmania mexicana [1]): 33.9%
- viability at 96 h, 0.1 µM [2]: 32.2%

Compound: CCC1=C/C(=C/NC2CCCCCCC2)N=C1c1ccc[nH]1
- survival at 0.1 µM (Leishmania mexicana [1]): 34.6%
- viability at 96 h, 0.1 µM [2]: 35.8%

Compound: C[C@H]1CC[C@H](N/C=C2\N=C(c3ccc[nH]3)C=C2Oc2cc(F)cc(F)c2)CC1
- survival at 0.1 µM (Leishmania mexicana [1]): 96.2%
- viability at 96 h, 0.1 µM [2]: 55.3%

Compound: Clc1ccc(N/C=C2\N=C(c3ccc[nH]3)C3=C2CCCC3)cc1
- survival at 0.1 µM (Leishmania mexicana [1]): 103%
- viability at 96 h, 0.1 µM [2]: 67.2%

Compound: CC1=C(C)/C(=C/Nc2ccc(Cl)cc2)N=C1c1ccc[nH]1
- survival at 0.1 µM (Leishmania mexicana [1]): 92.2%
- viability at 96 h, 0.1 µM [2]: 88.1%

Compound: CC1=C(C)/C(=C/Nc2ccc(Oc3ccc(C)cc3)cc2)N=C1c1ccc[nH]1
- survival at 0.1 µM (Leishmania mexicana [1]): 111%
- viability at 96 h, 0.1 µM [2]: 66.2%

Compound: CC1=C(C)/C(=C/Nc2ccc(OC(F)(F)F)cc2)N=C1c1ccc[nH]1
- survival at 0.1 µM (Leishmania mexicana [1]): 102%
- viability at 96 h, 0.1 µM [2]: 77.2%

Compound: COC1=CC(c2ccc[nH]2)=N/C1=C\Nc1ccccc1OC(F)(F)F
- survival at 0.1 µM (Leishmania mexicana [1]): 69.9%
- viability at 96 h, 0.1 µM [2]: 81%

Compound: C(/NC1CCCCCCC1)=C1/N=C(c2ccc[nH]2)C2=C1CCCC2
- survival at 0.1 µM (Leishmania mexicana [1]): 33.4%
- viability at 96 h, 0.1 µM [2]: 75.8%
